From ChEMBL document CHEMBL1144560, “Synthesis of benzofuran scaffold-based potential PTP-1B inhibitors” (Bioorg Med Chem, 2007)
Active and inactive are the calls of the source. No cut-off for these calls is given here.

How the values were obtained:
[1] = biological target: T1, Tyrosine-protein phosphatase non-receptor type 1 (Homo sapiens, UniProt P18031); assay: Inhibition of PTP1B
T1 sequence (P18031 whole entry): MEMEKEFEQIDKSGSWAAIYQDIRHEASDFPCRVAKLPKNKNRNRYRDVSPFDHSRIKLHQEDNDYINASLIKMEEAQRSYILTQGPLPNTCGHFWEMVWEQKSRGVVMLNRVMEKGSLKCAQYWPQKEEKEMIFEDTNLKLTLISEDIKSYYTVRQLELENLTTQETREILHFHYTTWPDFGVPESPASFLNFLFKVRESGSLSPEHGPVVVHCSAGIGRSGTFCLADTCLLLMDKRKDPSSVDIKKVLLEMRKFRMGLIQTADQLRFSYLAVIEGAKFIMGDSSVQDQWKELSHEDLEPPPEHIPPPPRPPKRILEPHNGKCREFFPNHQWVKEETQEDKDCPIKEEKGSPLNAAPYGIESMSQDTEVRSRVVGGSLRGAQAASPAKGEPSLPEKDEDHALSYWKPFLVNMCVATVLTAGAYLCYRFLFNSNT
Procedure, shortened: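 No detergent present. Compounds at 10, 25, 50, 75 and 100 µM preincubated 10 min with PTP-1B, then 10 mM pNPP in 50 mM HEPES pH 7.0, 1 mM DTT, 2 mM EDTA, 30 min at 37 °C. NaOH stop. A410 converted to p-nitrophenolate (ε 1.78×10^4 M⁻¹cm⁻¹). IC50 and Ki derived.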

[2] = biological target: T2, Tyrosine-protein phosphatase non-receptor type 1 (Homo sapiens) (UniProt P18031); assay: (§1) Inhibition of PTP1B at 100 uM
T2 sequence (whole entry): T1 sequence (P18031 whole entry)
Procedure, shortened: (§2)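 Compound at 100 µM preincubated 10 min with PTP-1B, then 10 mM pNPP in 50 mM HEPES pH 7.0 with 1 mM DTT and 2 mM EDTA for 30 min at 37 °C. Stopped with 0.1 N NaOH. p-Nitrophenolate read at 410 nm (ε 1.78×10^4 M⁻¹cm⁻¹) to give residual activity. Mean of three independent experiments.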

[3] = biological target: T1, Tyrosine-protein phosphatase non-receptor type 1; assay: Inhibition of PTP1B in presence of 0.01% Triton X-100
Procedure, shortened: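 0.01% Triton X-100 included during the 10-min preincubation of compound (10–100 µM) with PTP-1B. Then 10 mM pNPP in 50 mM HEPES pH 7.0, 1 mM DTT, 2 mM EDTA, 30 min at 37 °C, NaOH stop. Read at 410 nm (ε 1.78×10^4 M⁻¹cm⁻¹). IC50 and Ki derived.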

[4] = biological target: Tyrosine-protein phosphatase non-receptor type 1 (Homo sapiens) (UniProt P18031); assay: as §1; procedure, shortened: as §2; remark: listed apart in the source

## CC(=O)c1cc2cc(-c3coc4cc(O)c(C(C)=O)cc34)oc2cc1O
[1]
  IC50: 80 µM
  Ki: 37 µM
[2]
  inhibition: 74.9%
[3]
  IC50: 91.3 µM
  Ki: 61 µM

## SODIUM ORTHOVANAD
[4]
  inhibition: 56%

## COc1ccc(/C(O)=C/C(=O)c2ccc3occc3c2OC)cc1
[2]
  Activity: inactive

## CC(=O)c1ccc2occc2c1O
[2]
  inhibition: 21.6%

## O=C(/C=C(\O)c1ccccc1)c1cc2ccoc2cc1O
[2]
  inhibition: 24.3%

## COc1ccc(/C(O)=C/C(=O)c2cc3ccoc3cc2O)cc1OC
[2]
  inhibition: 32.4%

## O=c1cc(-c2ccccc2)oc2c1ccc1occc12
[2]
  inhibition: 21%

## CC(=O)c1ccc2oc(-c3coc4ccc(C(C)=O)c(O)c34)cc2c1O
[1]
  IC50: 87 µM
  Ki: 35 µM
[2]
  inhibition: 67.4%
[3]
  IC50: 58.8 µM
  Ki: 27.5 µM

## COc1ccc(-c2cc(=O)c3ccc4occc4c3o2)cc1
[2]
  inhibition: 22%

## COc1ccc2cc(-c3coc4c(C(C)=O)c(OC)ccc34)oc2c1C(C)=O
[2]
  inhibition: 54.6%

## O=C(/C=C(\O)c1ccccc1)c1ccc2occc2c1O
[2]
  inhibition: 40.5%

## COc1cccc(/C(O)=C/C(=O)c2cc3ccoc3cc2O)c1
[2]
  Activity: inactive

## O=c1cc(-c2ccc(CO)c(CO)c2)oc2cc3occc3cc12
[2]
  inhibition: 8.1%

## COc1ccc(-c2cc(=O)c3cc4ccoc4cc3o2)cc1OC
[2]
  inhibition: 24.3%

## O=c1cc(-c2ccccc2)oc2cc3occc3cc12
[1]
  IC50: 94 µM
  Ki: 57 µM
[2]
  inhibition: 67.5%
[3]
  IC50: 61.3 µM
  Ki: 45 µM

## O=C(/C=C(\O)c1ccc(CO)c(CO)c1)c1cc2ccoc2cc1O
[2]
  inhibition: 56.7%

## COc1c(C(=O)/C=C(\O)c2ccccc2Cl)ccc2occc12
[2]
  inhibition: 27%

## COc1ccc(-c2cc(=O)c3cc4ccoc4cc3o2)cc1
[1]
  IC50: 72.5 µM
  Ki: 30 µM
[2]
  inhibition: 75.6%
[3]
  IC50: 68.8 µM
  Ki: 36 µM

## CC(=O)c1cc2oc(-c3coc4cc(C(C)=O)c(O)cc34)cc2cc1O
[2]
  inhibition: 36.2%

## COc1ccc(/C(O)=C/C(=O)c2ccc3occc3c2O)cc1
[2]
  inhibition: 24.3%

## CC(=O)c1cc2ccoc2cc1O
[2]
  inhibition: 19%

## COc1c(C(=O)/C=C(\O)c2ccc(CO)c(CO)c2)ccc2occc12
[2]
  inhibition: 42.8%

## COC(=O)c1ccc2oc(-c3coc4ccc(C(=O)OC)c(O)c34)cc2c1O
[2]
  inhibition: 55.5%

## COc1cccc(-c2cc(=O)c3cc4ccoc4cc3o2)c1
[2]
  Activity: inactive

## CC(=O)c1c(O)ccc2cc(-c3coc4c(C(C)=O)c(O)ccc34)oc12
[1]
  IC50: 75 µM
  Ki: 64 µM
[2]
  inhibition: 72%
[3]
  IC50: 56.3 µM
  Ki: 54 µM

## COc1cc2occc2cc1C(=O)/C=C(\O)c1ccccc1
[2]
  inhibition: 41.5%

## COc1ccc(/C(O)=C/C(=O)c2cc3ccoc3cc2O)cc1
[2]
  inhibition: 40.5%
